Data from ChEMBL document CHEMBL5370667, “ent-Clavilactone J and Its Quinone Derivative, Meroterpenoids from the Fungus Resupinatus sp” (J Nat Prod, 2023).
≈ marks a conversion by molar mass, not a printed value. Calls of active or inactive are those of the source. No cut-off for these calls is given here.

Experiments:
[1] = Antiproliferative activity against mouse L929 cells assessed as cell growth inhibition; format: toxicity, cell-based
Method in brief: (§1)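 IC50 (μM) determined against mammalian cell lines from the DSMZ ACC collection (SK-OV-3 without an ACC number), with epothilone B run in parallel as reference.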

Mucor hiemalis = assay: Antifungal activity against Mucor hiemalis DSM 2656 assessed as growth inhibition; format: functional
A549 = assay: Antiproliferative activity against human A549 cells assessed as cell growth inhibition; format: functional, cell-based; method in brief: as §1
SK-OV-3 = assay: Antiproliferative activity against human SK-OV-3 cells assessed as cell growth inhibition; format: functional, cell-based; method in brief: as §1
Wickerhamomyces anomalus = assay: Antifungal activity against Wickerhamomyces anomalus DSM 6766 assessed as growth inhibition; format: functional
Candida albicans = assay: Antifungal activity against Candida albicans DSM 1665 assessed as growth inhibition; format: functional
[2] = test system: Mycolicibacterium smegmatis; assay: Antibacterial activity against Mycolicibacterium smegmatis ATCC 700084 assessed as bacterial growth inhibition; format: functional
[3] = test system: Chromobacterium violaceum; assay: Antibacterial activity against Chromobacterium violaceum DSM 30191 assessed as bacterial growth inhibition; format: functional
MCF7 = assay: Antiproliferative activity against human MCF7 cells assessed as cell growth inhibition; format: functional, cell-based; method in brief: as §1
Pseudomonas aeruginosa = assay: Antibacterial activity against Pseudomonas aeruginosa DSM 19882 assessed as bacterial growth inhibition; format: functional
Acinetobacter baumannii = assay: Antibacterial activity against Acinetobacter baumannii DSM 30008 assessed as bacterial growth inhibition; format: functional
A-431 = assay: Antiproliferative activity against human A-431 cells assessed as cell growth inhibition; format: functional, cell-based; method in brief: as §1
Rhodotorula glutinis = assay: Antifungal activity against Rhodotorula glutinis DSM 10134 assessed as growth inhibition; format: functional
[4] = test system: Schizosaccharomyces pombe; assay: Antifungal activity against Schizosaccharomyces pombe DSM 70572 assessed as growth inhibition; format: functional
Staphylococcus aureus = assay: Antibacterial activity against Staphylococcus aureus DSM 346 assessed as bacterial growth inhibition; format: functional
Method in brief: (§2)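 Growth inhibition read as minimum inhibitory concentration (μg/mL) against strains from DSMZ. A positive-control antibiotic was run alongside.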

KB 3-1 = assay: Antiproliferative activity against human KB-3-1 cells assessed as cell growth inhibition; format: functional, cell-based; method in brief: as §1
PC-3 = assay: Antiproliferative activity against human PC-3 cells assessed as cell growth inhibition; format: functional, cell-based; method in brief: as §1
Bacillus subtilis = assay: Antibacterial activity against Bacillus subtilis DSM 10 assessed as bacterial growth inhibition; format: functional; method in brief: as §2
Escherichia coli = assay: Antibacterial activity against Escherichia coli DSM 1116 assessed as bacterial growth inhibition; format: functional

| Compound | IC50 [1] | IC50 (A549) | IC50 (SK-OV-3) | IC50 (MCF7) | IC50 (A-431) | MIC (Staphylococcus aureus) | IC50 (KB 3-1) | IC50 (PC-3) | MIC (Bacillus subtilis) | inhibition (Mucor hiemalis) | inhibition (Wickerhamomyces anomalus) | inhibition (Candida albicans) | inhibition [2] | inhibition [3] | inhibition (Pseudomonas aeruginosa) | inhibition (Acinetobacter baumannii) | inhibition (Rhodotorula glutinis) | inhibition [4] | inhibition (Escherichia coli) | further results |
| --- | --- | --- | --- | --- | --- | --- | --- | --- | --- | --- | --- | --- | --- | --- | --- | --- | --- | --- | --- | --- |
| C/C(=C\c1csc(C)n1)[C@@H]1C[C@@H]2O[C@]2(C)CCC[C@H](C)[C@H](O)[C@@H](C)C(=O)C(C)(C)[C@@H](O)CC(=O)O1 [PATUPILONE] | 0.00043 µM | 5.3e-05 µM | 0.00018 µM | 0.03 nM | 5.1e-05 µM | 0.21 µg/mL (≈ 0.414 µM) | 3.4e-05 µM | 0.00028 µM | 8.3 µg/mL (≈ 16.3 µM) |  |  |  |  |  |  |  |  |  |  | MIC (Mucor hiemalis): 4.2 µg/mL (≈ 8.27 µM); MIC (Wickerhamomyces anomalus; Hansenula anomala): 8.3 µg/mL (≈ 16.3 µM); MIC (Candida albicans): 8.3 µg/mL (≈ 16.3 µM); MIC [2]: 1.7 µg/mL (≈ 3.35 µM); MIC [3]: 0.42 µg/mL (≈ 0.827 µM); MIC (Pseudomonas aeruginosa): 0.21 µg/mL (≈ 0.414 µM); MIC (Acinetobacter baumannii): 0.26 µg/mL (≈ 0.512 µM); MIC (Rhodotorula glutinis): 2.1 µg/mL (≈ 4.14 µM); MIC [4]: 4.2 µg/mL (≈ 8.27 µM); MIC (Escherichia coli): 1.7 µg/mL (≈ 3.35 µM) |
| C[C@@]12CC3=C(C(=O)C=CC3=O)[C@@H]3OC(=O)[C@@]4(CC[C@@H]1O2)O[C@@H]34 | 6 µM | 57 µM | 30 µM | 4200 nM | 6.5 µM | 67 µg/mL (≈ 222 µM) | 22 µM | 19 µM | 67 µg/mL (≈ 222 µM) | inactive | inactive | inactive | inactive | inactive | inactive | inactive | inactive | inactive | inactive |  |
| C[C@@]12Cc3c(O)ccc(O)c3[C@@H]3OC(=O)[C@@]4(CC[C@@H]1O2)O[C@@H]34 | 2.1 µM | 19 µM | 47 µM | 1900 nM | 3.5 µM |  | 6.7 µM | 18 µM | 17 µg/mL (≈ 55.9 µM) | inactive | inactive | inactive | inactive | inactive | inactive | inactive | inactive | inactive | inactive |  |
